From publication PMC7470514 (RSC Chemical Biology, 2020) come the findings set out here.

“And” between values parts separate entries of the source, which are not always exact repeats. Identical values can stand only once. Where no end group is shown, it is not given here. Bounds are passed on as bounds.

Type in all cases: cell-based
Assay [1] deals with T1, S. pneumoniae ComD1 receptor (Streptococcus pneumoniae serotype 2, UniProt A0A0H2ZM50).
T1 sequence (A0A0H2ZM50 1-441): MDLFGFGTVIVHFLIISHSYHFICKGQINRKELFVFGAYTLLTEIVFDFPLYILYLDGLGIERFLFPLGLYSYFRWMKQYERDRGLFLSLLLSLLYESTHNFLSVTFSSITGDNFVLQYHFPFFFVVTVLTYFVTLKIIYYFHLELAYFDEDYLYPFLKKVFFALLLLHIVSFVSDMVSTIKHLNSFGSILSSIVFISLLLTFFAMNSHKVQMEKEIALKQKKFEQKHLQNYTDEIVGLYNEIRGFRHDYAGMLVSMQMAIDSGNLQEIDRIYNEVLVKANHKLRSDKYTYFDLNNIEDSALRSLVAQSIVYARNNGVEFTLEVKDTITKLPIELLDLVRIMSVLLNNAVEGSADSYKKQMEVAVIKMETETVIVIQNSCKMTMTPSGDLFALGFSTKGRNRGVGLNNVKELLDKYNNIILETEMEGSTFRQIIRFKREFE
Description: β-galactosidase reporter assay, competitive inhibition. The method, boiled down: (§1)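 Cultures were prepared as for agonism: overnight THY with chloramphenicol, diluted to early exponential phase. Wells held native CSP at a fully activating level (50 nM CSP1 for D39/ComD1; 250 nM CSP2 for TIGR4/ComD2), with test peptide added from a 1 mM stock in triplicate. Controls were CSP plus DMSO, and DMSO alone. Plates were incubated 30 min at 37 °C, then lysed and read by ONPG. IC50 was taken from concentration series.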

The target of assay [2] is T2, S. pneumoniae ComD2 receptor (Streptococcus pneumoniae serotype 4, UniProt A0A0H2US84).
T2 sequence (A0A0H2US84 1-441): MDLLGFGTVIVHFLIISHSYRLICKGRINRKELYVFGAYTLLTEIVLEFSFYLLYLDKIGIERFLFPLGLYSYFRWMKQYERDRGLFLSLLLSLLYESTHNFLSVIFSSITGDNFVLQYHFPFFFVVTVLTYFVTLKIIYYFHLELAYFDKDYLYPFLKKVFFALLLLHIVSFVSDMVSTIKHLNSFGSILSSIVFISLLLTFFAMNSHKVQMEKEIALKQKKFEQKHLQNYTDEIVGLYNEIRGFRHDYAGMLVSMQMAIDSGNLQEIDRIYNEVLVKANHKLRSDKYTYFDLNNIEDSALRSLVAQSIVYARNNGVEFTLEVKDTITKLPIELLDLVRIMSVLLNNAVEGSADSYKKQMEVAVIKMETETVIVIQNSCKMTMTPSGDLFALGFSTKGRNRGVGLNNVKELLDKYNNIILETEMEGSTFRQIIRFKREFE
The description is as above. In outline:
as §1

In assay [3] the target is T1, S. pneumoniae ComD1 receptor. Put plainly: β-galactosidase reporter assay, agonism. The method, boiled down: (§2)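 Reporter strains carry lacZ under the comX promoter. Strains were grown from THY agar (5% horse serum, 4 μg mL−1 chloramphenicol; 8 h, 37 °C, 5% CO2), then overnight (15 h) in THY with chloramphenicol. Cultures were diluted 1:50 (D39) or 1:10 (TIGR4) and grown to OD600 0.30–0.35 or 0.20–0.25.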

Assay [4] deals with T2, S. pneumoniae ComD2 receptor. Put plainly: β-galactosidase reporter assay, agonism. The method, boiled down: as §2

Turning to “AIRQTHIFFFNFFKRR [S. mitis-CSP-2-E1AN7II8F]”, the IC50 was 204 nM in assay [1] and 135 nM in assay [2]. Turning to AIRQTHNIFFNFFKRR [S. mitis-CSP-2-E1A], the IC50 in assay [1] stood at 497 nM.

Sequence “AMRLTHNFFFNFFKRR [S. mitis-CSP-2-E1AI2MQ4LI8F]” showed an IC50 in assay [1] of 317 nM. Still for that read-out and setting: the value for “AMRLTHNIFFNFFKRR [S. mitis-CSP-2-E1AI2MQ4L]” was 54.2 nM. Take “AMRQTHFFFFNFFKRR [S. mitis-CSP-2-E1AI2MN7FI8F]”: the figures for the IC50 in assay [1] and in assay [2] were 294 nM and 418 nM, respectively. In the same order, the values of “AMRQTHIFFFNFFKRR [S. mitis-CSP-2-E1AI2MN7II8F]” are 141 nM and 32.9 nM.

For “AMRQTHNFFFNFFKRR [S. mitis-CSP-2-E1AI2MI8F]”, the IC50 in assay [1] stood at 143 nM. “AMRQTHNIFFNFFKRR [S. mitis-CSP-2-E1AI2M]”: the IC50 in assay [1] was found to be 85.4 nM. As for “EIRLTHFFFFNFFKRR [S. mitis-CSP-2-Q4LN7FI8F]”, the EC50 in assay [3] came to 427 nM; in assay [4], 87.2 nM. As to “EIRLTHFIFFNFFKRR [S. mitis-CSP-2-Q4LN7F]”, the EC50 in assay [3] is 371 nM; in assay [4] it was 322 nM. “EIRLTHFIFFNLFKRR [S. mitis-CSP-2-Q4LN7FF12L]” gave an EC50 in assay [3] of 426 nM. In assay [3], “EIRLTHIFFFNFFKRR [S. mitis-CSP-2-Q4LN7II8F]” displayed an EC50 of 242 nM. “EIRLTHIIFFNFFKRR [S. mitis-CSP-2-Q4LN7I]”: the EC50 in assay [3] turned out to be 348 nM; in assay [4], 315 nM.

On to “EIRLTHNFFFNFFKRR [S. mitis-CSP-2-Q4LI8F]”, for which the EC50 amounted to 280 nM in assay [3] and 370 nM in assay [4]. Consider “EIRLTHNIFFFFFKRR [S. mitis-CSP-2-Q4LN11F]”, for which the EC50 came out at 9.38 nM in assay [3] and 434 nM in assay [4].

Regarding EIRLTHNIFFNFFKRR [S. mitis-CSP-2-Q4L], the EC50 in assay [3] worked out at 88.2 nM; in assay [4], 252 nM. Taken in the same sequence, the figures for “EIRLTHNIFFNLFKRR [S. mitis-CSP-2-Q4LF12L]” were 68.7 nM and 202 nM. With “EIRQTHFFFFNFFKRR [S. mitis-CSP-2-N7FI8F]”, in assay [4], the midpoint of the response, the EC50, lay at 24.6 nM. Take “EIRQTHFFFFNLFKRR [S. mitis-CSP-2-N7FI8FF12L]”: the EC50 in assay [3] was 101 nM; in assay [4] it was 67.6 nM. In the same order, the values of EIRQTHFIFFNFFKRR [S. mitis-CSP-2-N7F] are 140 nM and 471 nM. Taken in the same sequence, the figures for “EIRQTHFIFFNLFKRR [S. mitis-CSP-2-N7FF12L]” were 156 nM and 533 nM. In the same order, the values of “EIRQTHIFFFNFFKRR [S. mitis-CSP-2-N7II8F]” are 87.2 nM and 22.8 nM. On to “EIRQTHIFFFNLFKRR [S. mitis-CSP-2-N7II8FF12L]”, for which the EC50 in assay [3] turned out to be 891 nM. As for EIRQTHIIFFNFFKRR [S. mitis-CSP-2-N7I], the figures for the EC50 in assay [3] and in assay [4] were 101 nM and 211 nM, respectively. In the same order, the values of “EIRQTHIIFFNLFKRR [S. mitis-CSP-2-N7IF12L]” are 613 nM and 321 nM. For “EIRQTHNFFFFFFKRR [S. mitis-CSP-2-I8FN11F]”, the EC50 in assay [3] amounted to 12.2 nM; in assay [4], 284 nM. As for EIRQTHNFFFNFFKRR [S. mitis-CSP-2-I8F], the EC50 in assay [3] came to 128 nM; in assay [4], 209 nM. In the same order, the values of “EIRQTHNFFFNLFKRR [S. mitis-CSP-2-I8FF12L]” are 160 nM and 202 nM. Taken in the same sequence, the figures for EIRQTHNIFFFFFKRR [S. mitis-CSP-2-N11F] were 4.63 nM and 220 nM.

For the sequence “EIRQTHNIFFFLFKRR [S. mitis-CSP-2-N11FF12L]”, the EC50 in assay [3] was found to be 4.97 nM; in assay [4], 127 nM. Taken in the same sequence, the figures for EIRQTHNIFFNFFKRR [S. mitis-CSP-2] were 663 nM and 635 nM. Taken in the same sequence, the figures for EIRQTHNIFFNLFKRR [S. mitis-CSP-2-F12L] were 54.3 nM and 813 nM. Turning to “EMRLTHFIFFNFFKRR [S. mitis-CSP-2-I2MQ4LN7F]”, the EC50 was determined as 137 nM in assay [3] and 75.6 nM in assay [4].

Regarding “EMRLTHIIFFNFFKRR [S. mitis-CSP-2-I2MQ4LN7I]”, the EC50 in assay [3] was found to be 155 nM; in assay [4], 187 nM. Take “EMRLTHNFFFNFFKRR [S. mitis-CSP-2-I2MQ4LI8F]”: the EC50 in assay [3] was < 100 nM and 42 nM; in assay [4], < 100 nM and 30 nM.

For “EMRLTHNIFFFFFKRR [S. mitis-CSP-2-I2MQ4LN11F]”, the EC50 in assay [3] worked out at 14.8 nM; in assay [4] it was 188 nM. As for “EMRLTHNIFFNFFKRR [S. mitis-CSP-2-I2MQ4L]”, the figures for the half-maximal effective concentration (EC50) in assay [3] and in assay [4] were 49.9 nM and 141 nM, respectively. Taken in the same sequence, the figures for “EMRLTHNIFFNLFKRR [S. mitis-CSP-2-I2MQ4LF12L]” were 17.1 nM and 139 nM.

“EMRQTHFFFFNFFKRR [S. mitis-CSP-2-I2MN7FI8F]”: the EC50 is < 100 nM and 63.6 nM in assay [3]; < 100 nM and 13.5 nM in assay [4]. “EMRQTHFIFFNFFKRR [S. mitis-CSP-2-I2MN7F]”: the EC50 in assay [3] amounted to 131 nM; in assay [4], 123 nM. In the same order, the values of “EMRQTHFIFFNLFKRR [S. mitis-CSP-2-I2MN7FF12L]” are 72.8 nM and 112 nM.

For “EMRQTHIFFFNFFKRR [S. mitis-CSP-2-I2MN7II8F]”, the EC50 in assay [3] was < 100 nM and 61.6 nM; in assay [4], < 100 nM and 2.67 nM.

In assay [3], “EMRQTHIIFFFFFKRR [S. mitis-CSP-2-I2MN7IN11F]” came in with an EC50 of 568 nM. Take “EMRQTHIIFFNFFKRR [S. mitis-CSP-2-I2MN7I]”: the figures for the EC50 in assay [3] and in assay [4] were 448 nM and 54.8 nM, respectively. Regarding “EMRQTHNFFFFFFKRR [S. mitis-CSP-2-I2MI8FN11F]”, the EC50 in assay [3] was < 100 nM and 6.95 nM; in assay [4] it was < 100 nM and 26.2 nM. Consider “EMRQTHNFFFNFFKRR [S. mitis-CSP-2-I2MI8F]”, for which the EC50 was 151 nM in assay [3] and 83.2 nM in assay [4].

Turning to “EMRQTHNIFFFFFKRR [S. mitis-CSP-2-I2MN11F]”, the EC50 stood at 17.7 nM in assay [3] and 753 nM in assay [4]. For the sequence EMRQTHNIFFNFFKRR [S. mitis-CSP-2-I2M], the EC50 in assay [3] is 87.7 nM; in assay [4] it was 136 nM. On to “EMRQTHNIFFNLFKRR [S. mitis-CSP-2-I2MF12L]”, for which the EC50 in assay [3] was 25.8 nM; in assay [4], 146 nM.

The IC50 is the midpoint of a concentration-inhibition curve. By EC50 is commonly meant the concentration needed to bring the measured effect to its halfway point. Low readings indicate an effect from little substance, high ones a need for much substance.
